High-throughput results: PubChem, several laboratories
Only some compounds are listed: those with a hit (about 2.9% of all), similar ones and a draw of the others.
hiPSC survival – enhancers of single-cell hiPSC survival, primary screen, ATPlite luminescence; 100% = ROCK inhibitor wells, 0% = DMSO; survival enhancement, % at 20 µM; 0.044% of 360,000 active; AID 602274, 2012; in the data active = survival enhancement above about 18%;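 also: cells exposed to compounds for 16 hours before the ATP read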
NR1D1 modulator – modulators of Rev-erb alpha DNA binding, primary screen, biochemical, FITC-DNA, fluorescence polarization, uHTS; Nuclear receptor subfamily 1 group D member 1 (Homo sapiens), P20393; Rev-erbα–FITC-DNA binding, 90 min; activity, % at 10 µM; 0.79% of 370,000 active;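 active = activity above about 14%, limit read from the data; passing the limit was not always enough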;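 also: 0% = DMSO wells with 35 nM protein and 100% = DMSO wells with 750 nM protein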
Target sequence (P20393 whole entry, looked up): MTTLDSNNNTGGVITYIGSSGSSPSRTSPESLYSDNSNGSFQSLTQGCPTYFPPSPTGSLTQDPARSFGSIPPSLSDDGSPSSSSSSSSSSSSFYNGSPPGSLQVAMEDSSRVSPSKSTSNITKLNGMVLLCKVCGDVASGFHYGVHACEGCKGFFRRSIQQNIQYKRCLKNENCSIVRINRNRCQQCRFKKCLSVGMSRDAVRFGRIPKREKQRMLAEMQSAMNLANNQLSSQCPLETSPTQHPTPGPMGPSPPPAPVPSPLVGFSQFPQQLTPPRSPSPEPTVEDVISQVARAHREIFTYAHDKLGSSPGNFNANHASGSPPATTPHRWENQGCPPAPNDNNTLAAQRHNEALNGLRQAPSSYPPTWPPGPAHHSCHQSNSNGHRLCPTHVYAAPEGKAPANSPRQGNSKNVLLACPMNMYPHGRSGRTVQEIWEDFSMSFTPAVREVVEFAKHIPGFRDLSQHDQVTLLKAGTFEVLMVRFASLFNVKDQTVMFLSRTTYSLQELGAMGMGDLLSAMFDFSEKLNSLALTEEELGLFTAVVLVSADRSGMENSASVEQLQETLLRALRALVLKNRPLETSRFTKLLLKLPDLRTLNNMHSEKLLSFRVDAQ
T cruzi inh – inhibitors of intracellular T. cruzi growth, primary screen, luminescence, NIH3T3 host cells; T. cruzi beta-gal in NIH3T3, 90 h; 1.4% of 300,000 active; AID 1885, 2009; inhibition, % (no concentration beside the values);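 active = mean inhibition across valid replicates above about 55%, limit read from the data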;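 also: signal also drops with host cell toxicity which is not excluded here; 0% = plate median of DMSO wells and 100% = zero luminescence signal; higher percent means less beta-gal luminescence so fewer parasites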
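System: Mouse NIH/3T3 fibroblasts infected with β-gal-expressing T. cruzi Tulahuen C4 | Quantity: NIH/3T3 cells, 5,000 per well | Reagent: 5000 reporter trypomastigotes per well | Dosing: Compound pinned at 50 nL/well, DMSO | Schedule: 3 h host attachment, then at least 90 h co-culture | Detection: GalScreen luminescence, 60 min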
MIN6 prolif – inducers of MIN6 beta-cell proliferation, primary screen, ATP luminescence, uHTS; proliferation, % at 10 µM; AID 2380, 2010; MIN6 cells proliferation, ATPlite luminescence, 48 h; cells starved in 0.2% serum; 100% = growth in 10% serum; 0.29% of 330,000 active;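 active = compounds whose signal lies at least 3.5 SD above the mean of all wells on their plate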;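 also: 0% = DMSO-treated cells in low-serum medium and 100% = 10% serum control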
PG9 binder – binders of HIV-1 gp120 antibody PG9, primary screen, biochemical, TR-FRET; AID 624416, 2012; TR-FRET gp120-PG9 antibody binding; HIV-1 gp120 / PG9 antibody interaction; 0.43% of 360,000 active; inhibition, % at 6.7 µM; in the data active = inhibition above about 8.5%
H9c2 TAG inh – inhibitors of triacylglycerol accumulation, primary screen, cell-based, uHTS, fluorescence, H9c2. inhibition, % at 12.5 µM. H9c2 cells, Nile Red lipid (TAG) fluorescence; cells loaded with 200 µM oleic acid. 0.66% of 230,000 active;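 active = pattern-corrected inhibition of lipid staining of at least 50% with the nuclear-stain viability signal not falling by more than 50%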;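 also: 0% = DMSO wells and 100% = triacsin C control wells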
An asterisk follows results filed as active; / = no result shown; ! = not confirmed by another sample.

SMILES	hiPSC survival	NR1D1 modulator	T cruzi inh	MIN6 prolif	PG9 binder	H9c2 TAG inh
Cc1cc(Nc2cccc([N+](=O)[O-])c2)n2c(nc3ccccc32)c1C#N	-1	-2	76*	-6	1	/
COc1ccc2nc(NC(=O)c3cc(C)oc3C)sc2c1	-5	-1	31	-4	0	11
COc1cc(-c2nc(C(=O)NC3CCN(Cc4ccccc4)CC3)cc3c2[nH]c2ccccc23)cc(OC)c1OC	-3	/	77*	-6	/	/
O=C(Nc1nc(-c2cccs2)cs1)c1cccc(S(=O)(=O)N2CCCCC2)c1	-3	0	62*	0	-1	30
COc1ccc(-c2cc(C(F)(F)F)n3ncc(C(=O)N4CCc5ccccc5C4)c3n2)cc1	-1	0	63*	-6	0	1
CCO[C@H]1OC(C(=O)O)=C[C@@H](c2csc3ccccc23)[C@@H]1CCCO	2	2	-22	0	-2	/
NC(=NCCCCCCN=C(N)/N=C(\N)Nc1ccc(Cl)cc1)/N=C(\N)Nc1ccc(Cl)cc1	-2	-3	56*!	-8	-2	-5
COc1ccc(Nc2nc(OC)nc(OC)n2)cc1	0	7	-4	-5	1	-10
Oc1c(C(c2ccccc2Cl)N2CCCC2)ccc2cccnc12 (centres undefined)	-1	3	84*	-7	1	62*
CC(=O)c1ccc(N2CCN(C(=O)/C=C/c3ccc(S(=O)(=O)N4CCOCC4)cc3)CC2)cc1	0	-1	-19	-2	0	-17
CCSc1cnn(-c2ccccc2)c(=O)c1SCC	-1	-3	-14	2	1	/
C=C(C)CN(CC)C(=O)Cn1cnc2c(oc3ccccc32)c1=O	0	7	-11	1	-2	26
Cc1ccc(-n2nc3c(N4CCC(C(=O)NCc5ccccc5C)CC4)nnc(C)c3c2C)cc1	0	/	36	-5	/	/
COc1ccc(S(=O)(=O)N2CCC(C(=O)N[C@@H](C)C(=O)NCc3ccccn3)CC2)cc1	-2	5	/	/	0	-28
COc1cc2c(OC(C)=O)c3c(c(-c4ccc5c(c4)OCO5)c2cc1OC)C(=O)OC3	1	0	30	-6	1	/
C/C(=N\Nc1cccc2cccnc12)c1ccccn1	-1	2	77*	-6	-2	-22
COc1cccc(/C=N/NC(=O)c2c(C)nc3ccc(Br)cn23)c1O	-1	/	69*	-6	/	/
Cc1[nH]c(C)c(S(=O)(=O)NCc2ccc(N(C)C)cc2)c1C(=O)N1CCCC1	0	-5	-4	2	-2	/
CN(C)CCCN(C(=O)/C=C/c1cccs1)c1nc2c(F)cccc2s1	0	0	56*	/	-1	23
CCNC(=O)C/C(C)=N/NC(=O)C12CC3CC(CC(C3)C1)C2	-1	2	1	-2	-1	-4
CC1CCc2c(sc3nc(C(C)(C)C)nc(N4CCN(C(=O)CCl)CC4)c23)C1 (centres undefined)	0	-2	43	-6	-1	91*
Cc1c(Cl)cccc1NC(=S)N1CCCN(Cc2ccccc2F)C1	-1	-3	21	-4	0	8
Cc1ccc(NC(=O)C2CCCN(C(=O)c3ccc(Cl)cc3)C2)cc1S(=O)(=O)N1CCOCC1 (centres undefined)	0	0	62*	0	0	3
CC(=O)NC(c1ccc(C)cc1)c1cc(Cl)c2cccnc2c1O (centres undefined)	0	-1	62*	-4	-2	50*
O=C(NNC(=S)Nc1cccc(Cl)c1)c1ccccc1	0	0	-11	6	-1	-1
O=C(COC(=O)c1cc([N+](=O)[O-])ccc1N1CCOCC1)Nc1ccc(Cl)cc1	0	-1	-3	-2	1	-25
